# Test results published in the RNAGym collection of RNA variant scans (doi:10.1002/anie.201605470).
# B1: Osa-1-4 twister ribozyme (parent)
# chain: CCGCCUAACACUGCCAAUGCCGGUCCCAAGCCCGGAUAAAAGUGGAGGGGGCGG
# Variants of: B1
# Experiment: self-cleavage, relative activity (ratio to wild type); higher = more cleavage; co-transcriptional
# How it was run: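 A DNA template was synthesised for a 54-nucleotide twister ribozyme from Oryza sativa, with 97 % wild-type base and 1 % of each other base at each of the 48 positions downstream of the cleavage site. The ribozyme cleaved itself co-transcriptionally during 2 h of in vitro transcription at 37 °C. Reverse transcription with a template-switching oligonucleotide, PCR amplification and deep sequencing followed, and cleavage status came from reads with or without upstream sequence. Relative activity is the fraction cleaved normalised to wild type.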
row,Variant,self-cleavage
1,A40C G45U,0.03
2,A40C G45C,0.03
3,A40C C33G,0.02
4,A40C C33U,0.04
5,A40C C33A,0.05
6,A40G U12A,0.75
7,A40G U12G,0.28
8,A40G U12C,0.79
9,A40C U18C,0.08
10,A40C U18A,0.07
11,A40C U18G,0.09
12,A39U G22U,0.67
13,A39U G22C,0.06
14,A39U G22A,0.93
15,A40G C32U,0.09
16,A40G C32G,0.1
17,A40G C32A,0.06
18,A39U U18C,0.97
19,A39U U18A,0.95
20,A39U U18G,0.88
21,A40C U12G,0.47

row,Variant,self-cleavage
1,A40C U12C,0.07
2,A40C U12A,0.5
3,A39U G34U,0.53
4,A39U G34C,0.25
5,A39U G34A,0.68
6,A40G A8G,0.18
7,A40G A8U,0.11
8,A40G A8C,0.06
9,A40G A41U,0.91
10,A40G A41C,0.41
11,A40G A41G,0.22
12,A40C G51A,0.06
13,A40C G51C,0.04
14,A40C G51U,0.06
15,A40G C27A,0.11
16,A40G C27U,0.11
17,A40G C27G,0.09
18,A40C C27G,0.02
19,A40C C27U,0.03
20,A40C C27A,0.05
21,A40C G35C,0.05

row,Variant,self-cleavage
1,A40C G35U,0.08
2,A40C G35A,0.08
3,A40G C31U,0.16
4,A40G C31A,0.03
5,A40G C31G,0.08
6,A39U G23A,0.26
7,A39U G23C,0.06
8,A39U G23U,0.05
9,A39U C33G,0.07
10,A39U C33A,0.09
11,A39U C33U,0.52
12,A40C G49U,0.03
13,A40C G49C,0.02
14,A40C G49A,0.04
15,A39U U12C,0.15
16,A39U U12G,0.15
17,A39U U12A,0.59
18,A39U C32U,0.11
19,A39U C32A,0.08
20,A39U C32G,0.1
21,A40U A8U,0.07

row,Variant,self-cleavage
1,A40U A8G,0.15
2,A40U A8C,0.05
3,A40G C25A,0.06
4,A40G C25G,0.06
5,A40G C25U,0.14
6,A39U C25U,0.45
7,A39U C25G,0.07
8,A39U C25A,0.06
9,A40C A7U,0.02
10,A40C A7C,0.02
11,A40C A7G,0.06
12,A40G C9U,0.23
13,A40G C9G,0.18
14,A40G C9A,0.09
15,A40G G50A,0.43
16,A40G G50C,0.29
17,A40G G50U,0.54
18,A40C A8U,0.04
19,A40C A8G,0.05
20,A40C A8C,0.04
21,A40C C26G,0.02
